Assay results from ChEMBL document CHEMBL1153071, “Synthesis, biological evaluation, and SAR study of novel pyrazole analogues as inhibitors of Mycobacterium tuberculosis: part 2. Synthesis of rigid pyrazolones” (Bioorg Med Chem, 2009).
Values after ≈ are worked out from the molar mass of the structure shown.

How the values were obtained:
[1] = test system: Mycobacterium tuberculosis; assay: Antimycobacterial activity against Mycobacterium tuberculosis; type: functional
Method in brief: (§1)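 Strain H37Rv ATCC 27294, kept on Löwenstein-Jensen slants and grown for inoculum in 7H9 broth with 10% ADC. Twofold agar dilution on Middlebrook 7H11 with 10% OADC, compound 0.0312–64 μg/mL. Each well received 10 μL of 1.5×10^5 cfu/mL (final 1.5×10^3 per well). Incubated 21–28 days. MIC (μg/mL) is the lowest concentration completely inhibiting visible growth.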

[2] = test system: Mycobacterium tuberculosis; assay: Antimycobacterial activity against Mycobacterium tuberculosis H37Rv ATCC 27294 after 21 to 28 days by twofold agar dilution method; type: functional; method in brief: as §1
[3] = Cytotoxicity against african green monkey Vero cells; type: cell-based; conditions: chlorocebus sabaeus

| SMILES | MIC [1] [µg/mL] | MIC [2] [µg/mL] | CC50 [3] [µg/mL] |
| --- | --- | --- | --- |
| Cc1[nH]n(-c2ccc(Cl)cc2)c(=O)c1C(=O)c1ccc(Cl)cc1 | 4 (≈ 11.5 µM) | – | – |
| CC1=NN(c2ccc(Cl)cc2)C(=O)/C1=C\N1CCN(C)CC1 | – | 64 (≈ 201 µM) | – |
| CC1=NN(c2ccc(Cl)cc2)C(=O)/C1=C(/c1ccc(Cl)cc1)N1CCSCC1 | – | 8 (≈ 18.5 µM) | 4.86 (≈ 11.2 µM) |
| CC1=NN(c2ccc(Cl)cc2)C(=O)/C1=C(/c1ccc(Cl)cc1)N1CCOCC1 | – | 4 (≈ 9.61 µM) | – |
| CC1=NN(c2ccc(Cl)cc2)C(=O)/C1=C(/c1ccc(Cl)cc1)N1CCC(C)CC1 | – | 64 (≈ 149 µM) | – |
| CC1=NN(c2ccccc2)C(=O)/C1=C(/c1ccc(Cl)cc1)N1CCSCC1 | – | 8 (≈ 20.1 µM) | 5.71 (≈ 14.3 µM) |
| CC1=NN(c2ccccc2)C(=O)/C1=C(/c1ccc(Cl)cc1)N1CCN(C)CC1 | – | 8 (≈ 20.3 µM) | 5.58 (≈ 14.1 µM) |
| CC1=NN(c2ccccc2)C(=O)/C1=C(/c1ccc(Cl)cc1)N1CCOCC1 | – | 16 (≈ 41.9 µM) | – |
| CC1=NN(c2ccc(Cl)cc2)C(=O)/C1=C\N1CCN(CCO)CC1 | – | 64 (≈ 183 µM) | – |
| CC(=O)N1CCN(/C=C2\C(=O)N(c3ccc(Cl)cc3)N=C2C)CC1 | – | 64 (≈ 185 µM) | – |
| Cc1[nH]n(-c2ccc(F)cc2)c(=O)c1C(=O)c1ccc(Cl)cc1 | 4 (≈ 12.1 µM) | – | – |
| CC1=NN(c2ccc(Cl)cc2)C(=O)/C1=C\N1CCOCC1 | – | 64 (≈ 209 µM) | – |
| CC1=NN(c2ccc(Cl)cc2)C(=O)/C1=C\N(C)C | – | > 64 | – |
| CC1=NN(c2ccccc2)C(=O)/C1=C(/c1ccc(Cl)cc1)N(C)C | – | 32 (≈ 94.2 µM) | – |
| CC1=NN(c2ccc(Cl)cc2)C(=O)/C1=C(/c1ccc(Cl)cc1)N(C)C | – | 16 (≈ 42.7 µM) | – |
| Cc1[nH]n(-c2ccc(Br)cc2)c(=O)c1C(=O)c1ccc(Cl)cc1 | 4 (≈ 10.2 µM) | – | – |
| Cc1nn(-c2ccccc2)c(O)c1C(=O)c1ccc(Cl)cc1 | 4 (≈ 12.8 µM) | – | – |
| CC1=NN(c2ccc(Cl)cc2)C(=O)/C1=C(/c1ccc(Cl)cc1)N1CCCCC1 | – | > 64 | – |
| CC1=NN(c2ccc(Cl)cc2)C(=O)/C1=C(/c1ccc(Cl)cc1)N1CCN(C)CC1 | – | 4 (≈ 9.32 µM) | 5.49 (≈ 12.8 µM) |
| CC1=NN(c2ccc(Cl)cc2)C(=O)/C1=C\Nc1ccccc1 | – | 64 (≈ 205 µM) | – |
| CC1=NN(c2ccc(Cl)cc2)C(=O)/C1=C\N1CCN(c2ccccc2)CC1 | – | 64 (≈ 168 µM) | – |
| CCCN(C)/C(=C1\C(=O)N(c2ccc(Cl)cc2)N=C1C)c1ccc(Cl)cc1 | – | 64 (≈ 159 µM) | – |
